Data taken from ChEMBL document CHEMBL1782036, “Atovaquone derivatives as potent cytotoxic and apoptosis inducing agents” (Bioorg Med Chem Lett, 2009).

Legend:
[1] = test system: MCF7; assay: Antiproliferative activity against human MCF7 cells after 72 hrs by MTT assay; type: functional, cell-based; conditions: MCF7, 72 h
[2] = test system: IMR-90; assay: Antiproliferative activity against human IMR90 cells after 72 hrs by MTT assay; type: cell-based; conditions: IMR-90, 72 h
[3] = test system: MOLT-4; assay: Antiproliferative activity against human MOLT4 cells after 72 hrs by MTT assay; type: functional, cell-based; conditions: MOLT-4, 72 h
[4] = test system: DU-145; assay: Induction of apoptosis in human DU145 cells at 5 uM assessed as dead cell level after 72 hrs by AnnexinV conjugated 7- AAD staining by flow cytometry; type: functional
Procedure, shortened: (§1)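 Du145 human prostate carcinoma cells exposed to compound for 72 h, then stained with Annexin V and 7-AAD and analysed by flow cytometry. Annexin V detects phosphatidylserine externalised to the outer membrane leaflet, and 7-AAD enters only membrane-compromised cells. Dead cells were those positive for both stains. Untreated cells served as control.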

[5] = test system: DU-145; assay: Induction of apoptosis in human DU145 cells at 10 uM assessed as live cell level after 72 hrs by AnnexinV conjugated 7- AAD staining by flow cytometry; type: functional
Procedure, shortened: (§2)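 Du145 cells were treated for 72 h and stained with Annexin V conjugate plus 7-AAD. Flow cytometry read PS externalization and membrane integrity, scoring cells as live (double negative), early apoptotic, or late apoptotic/necrotic (double positive). Untreated cells served as the control.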

[6] = test system: DU-145; assay: Induction of apoptosis in human DU145 cells at 5 uM assessed as late apoptosis/ necrotic cells level after 72 hrs by AnnexinV conjugated 7- AAD staining by flow cytometry; type: functional; procedure, shortened: as §2
[7] = test system: DU-145; assay: Induction of apoptosis in human DU145 cells at 10 uM assessed as late apoptosis/ necrotic cells level after 72 hrs by AnnexinV conjugated 7- AAD staining by flow cytometry; type: functional; procedure, shortened: as §2
[8] = test system: HT-1080; assay: Antiproliferative activity against human HT1080 cells after 72 hrs by MTT assay; type: functional, cell-based; conditions: HT-1080, 72 h
[9] = test system: OS-RC-2; assay: Antiproliferative activity against human OS-RC2 cells after 72 hrs by MTT assay; type: functional, cell-based; conditions: OS-RC-2, 72 h
[10] = Antiproliferative activity against human L78 cells after 72 hrs by MTT assay; type: functional, cell-based; conditions: L78, 72 h
[11] = test system: U-251; assay: Antiproliferative activity against human U251 cells after 72 hrs by MTT assay; type: functional, cell-based; conditions: U-251, 72 h
[12] = test system: DU-145; assay: Growth inhibition of human DU145 cells after 72 hrs by MTT assay; type: functional, cell-based; conditions: DU-145, 72 h
Procedure, shortened: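 Du145 human prostate carcinoma cells were screened by MTT cell-growth inhibition assay. IC50 values are means of three experiments.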

[13] = test system: DU-145; assay: Induction of apoptosis in human DU145 cells at 5 uM assessed as live cell level after 72 hrs by AnnexinV conjugated 7- AAD staining by flow cytometry; type: functional; procedure, shortened: as §2
[14] = test system: SGC-7901; assay: Antiproliferative activity against human SGC7901 cells after 72 hrs by MTT assay; type: functional, cell-based; conditions: SGC-7901, 72 h
[15] = test system: HeLa; assay: Antiproliferative activity against human HeLa cells after 72 hrs by MTT assay; type: functional, cell-based
[16] = test system: A549; assay: Antiproliferative activity against human A549 cells after 72 hrs by MTT assay; type: functional, cell-based; conditions: A549, 72 h
[17] = test system: DU-145; assay: Induction of apoptosis in human DU145 cells at 10 uM assessed as early apoptosis level after 72 hrs by AnnexinV conjugated 7- AAD staining by flow cytometry; type: functional; procedure, shortened: as §2
[18] = test system: HT-29; assay: Antiproliferative activity against human HT-29 cells after 72 hrs by MTT assay; type: functional, cell-based; conditions: HT-29, 72 h
[19] = test system: DU-145; assay: Induction of apoptosis in human DU145 cells at 10 uM assessed as dead cell level after 72 hrs by AnnexinV conjugated 7- AAD staining by flow cytometry; type: functional; procedure, shortened: as §1
[20] = test system: DU-145; assay: Induction of apoptosis in human DU145 cells at 5 uM assessed as early apoptosis level after 72 hrs by AnnexinV conjugated 7- AAD staining by flow cytometry; type: functional; procedure, shortened: as §2
[21] = test system: KB; assay: Antiproliferative activity against human KB cells after 72 hrs by MTT assay; type: functional, cell-based
[22] = test system: HepG2; assay: Antiproliferative activity against human HepG2 cells after 72 hrs by MTT assay; type: functional, cell-based; conditions: HepG2, 72 h

SMILES: O=C1C=C(N2CCN(c3ccccc3)CC2)C(=O)c2c(O)ccc(O)c21
- IC50 [1]: 3 µM
- IC50 [2]: > 50 µM
- IC50 [3]: > 50 µM
- Activity [4]: 1.39%
- Activity [5]: 0.95%
- Activity [6]: 71.34%
- Activity [7]: 84.76%
- IC50 [8]: 2.8 µM
- IC50 [9]: 1.5 µM
- IC50 [10]: 1.9 µM
- IC50 [11]: 6.1 µM
- IC50 [12]: 1.3 µM
- Activity [13]: 7.48%
- IC50 [14]: 2.5 µM
- IC50 [15]: 2.1 µM
- IC50 [16]: 1.7 µM
- Activity [17]: 13.77%
- IC50 [18]: 2.6 µM
- Activity [19]: 0.53%
- Activity [20]: 19.8%
- IC50 [21]: 1.4 µM
- IC50 [22]: 5.4 µM

SMILES: COc1ccc(N2CCN(C3=CC(=O)c4ccccc4C3=O)CC2)cc1
- IC50 [12]: 46.1 µM

SMILES: O=C1C=C(N2CCN(c3ccccc3)CC2)C(=O)c2ccccc21
- IC50 [12]: 9.9 µM

SMILES: O=C1C=C(N2CCC(c3ccccc3)CC2)C(=O)c2c(O)cccc21
- IC50 [1]: 8.8 µM
- IC50 [2]: > 50 µM
- IC50 [3]: 2.7 µM
- Activity [4]: 5.57%
- Activity [5]: 50.85%
- Activity [6]: 37.56%
- Activity [7]: 38.3%
- IC50 [8]: 11.1 µM
- IC50 [9]: 0.7 µM
- IC50 [10]: 13.4 µM
- IC50 [11]: 10.8 µM
- IC50 [12]: 3 µM
- Activity [13]: 53.01%
- IC50 [14]: 11.1 µM
- IC50 [15]: 8.6 µM
- IC50 [16]: > 50 µM
- Activity [17]: 3.17%
- IC50 [18]: 5.4 µM
- Activity [19]: 7.68%
- Activity [20]: 3.87%
- IC50 [21]: 2.2 µM
- IC50 [22]: 9.7 µM

SMILES: COc1ccccc1N1CCN(C2=CC(=O)c3cccc(O)c3C2=O)CC1
- IC50 [1]: 5.6 µM
- IC50 [2]: > 50 µM
- IC50 [3]: 25.8 µM
- Activity [4]: 5.08%
- Activity [5]: 23.55%
- Activity [6]: 42.79%
- Activity [7]: 62.93%
- IC50 [8]: 5.1 µM
- IC50 [9]: 1.9 µM
- IC50 [10]: 4.6 µM
- IC50 [11]: 4.4 µM
- IC50 [12]: 1.8 µM
- Activity [13]: 46.26%
- IC50 [14]: 6.8 µM
- IC50 [15]: 6.5 µM
- IC50 [16]: 3.6 µM
- Activity [17]: 10.13%
- IC50 [18]: 2.8 µM
- Activity [19]: 3.4%
- Activity [20]: 5.88%
- IC50 [21]: 2.8 µM
- IC50 [22]: 3.9 µM

SMILES: COc1cccc(N2CCN(C3=CC(=O)c4ccccc4C3=O)CC2)c1
- IC50 [12]: 15 µM

SMILES: O=C1C(N2CCN(c3ccccc3)CC2)=CC(=O)c2c(O)cccc21
- IC50 [12]: 15.2 µM

SMILES: COc1cc(N2CCN(C3=CC(=O)c4ccccc4C3=O)CC2)cc(OC)c1OC
- IC50 [12]: 11.6 µM

SMILES: COc1ccccc1N1CCN(C2=CC(=O)c3ccccc3C2=O)CC1
- IC50 [12]: 8 µM

SMILES: O=C1C=C(N2CCC(c3ccccc3)CC2)C(=O)c2ccccc21
- IC50 [12]: 6 µM

SMILES: O=C1C(N2CCN(c3ccc(F)cc3)CC2)=CC(=O)c2c(O)cccc21
- IC50 [12]: 22.4 µM

SMILES: O=C1C=C(N2CCC(c3ccc(Cl)cc3)CC2)C(=O)c2c(O)cccc21
- IC50 [1]: 20.5 µM
- IC50 [2]: > 50 µM
- IC50 [3]: > 50 µM
- Activity [4]: 4.69%
- Activity [5]: 1.95%
- Activity [6]: 35.95%
- Activity [7]: 87.96%
- IC50 [8]: 22.4 µM
- IC50 [9]: 5.2 µM
- IC50 [10]: 40.6 µM
- IC50 [11]: 6.1 µM
- IC50 [12]: 2.6 µM
- Activity [13]: 52.14%
- IC50 [14]: > 50 µM
- IC50 [15]: 18.2 µM
- IC50 [16]: 17.2 µM
- Activity [17]: 8.88%
- IC50 [18]: 6.9 µM
- Activity [19]: 1.21%
- Activity [20]: 7.22%
- IC50 [21]: 14 µM
- IC50 [22]: 5.4 µM

SMILES: Cc1cccc(N2CCN(C3=CC(=O)c4ccccc4C3=O)CC2)c1
- IC50 [12]: 7.4 µM

SMILES: O=C1C=C(N2CCN(c3ccc(F)cc3)CC2)C(=O)c2ccccc21
- IC50 [12]: 11.7 µM

SMILES: Cc1ccc(N2CCN(C3=CC(=O)c4ccccc4C3=O)CC2)cc1
- IC50 [12]: 8.2 µM

SMILES: Cc1ccccc1N1CCN(C2=CC(=O)c3ccccc3C2=O)CC1
- IC50 [12]: 5.7 µM

SMILES: O=C1C=C(N2CCN(c3cccc(Cl)c3)CC2)C(=O)c2ccccc21
- IC50 [12]: 8.3 µM

SMILES: O=C1C=C(N2CCN(c3ccccc3Cl)CC2)C(=O)c2c(O)cccc21
- IC50 [1]: 23.8 µM
- IC50 [2]: 16.9 µM
- IC50 [3]: 27.6 µM
- IC50 [8]: 5.8 µM
- IC50 [9]: 2.5 µM
- IC50 [10]: 5.2 µM
- IC50 [11]: 8 µM
- IC50 [12]: 2.3 µM
- IC50 [14]: 8.2 µM
- IC50 [15]: 7.2 µM
- IC50 [16]: 4.5 µM
- IC50 [18]: 1.4 µM
- IC50 [21]: 4.4 µM
- IC50 [22]: 7.7 µM

SMILES: COc1ccc(N2CCN(C3=CC(=O)c4ccccc4C3=O)CC2)cc1OC
- IC50 [12]: 17.8 µM

SMILES: Cc1ccccc1C1CCN(C2=CC(=O)c3ccccc3C2=O)CC1
- IC50 [12]: 6.1 µM

SMILES: COc1cccc2c1C(=O)c1c(O)c3c(c(O)c1C2=O)C[C@@](O)(C(=O)CO)C[C@@H]3O[C@H]1C[C@H](N)[C@H](O)[C@H](C)O1 [DOXORUBICIN]
- IC50 [2]: 1 µM
- IC50 [3]: 0.002 µM
- IC50 [8]: 0.1 µM
- IC50 [9]: 5.4 µM
- IC50 [10]: 2.4 µM
- IC50 [11]: 0.6 µM
- IC50 [14]: 0.9 µM
- IC50 [18]: 1.3 µM

SMILES: O=C1C(O)=C([C@H]2CC[C@H](c3ccc(Cl)cc3)CC2)C(=O)c2ccccc21 [ATOVAQUONE]
- IC50 [12]: 29.3 µM

SMILES: O=C1C=C(N2CCN(c3ccc(F)cc3)CC2)C(=O)c2c(O)cccc21
- IC50 [12]: 8.4 µM

SMILES: O=C1C=C(N2CCN(c3ccc(F)c(Cl)c3)CC2)C(=O)c2ccccc21
- IC50 [12]: 32.2 µM

SMILES: O=C1C=C(N2CCN(c3ccc(Br)cc3)CC2)C(=O)c2ccccc21
- IC50 [12]: > 50 µM

SMILES: O=C1C=C(N2CCN(c3ccc(Cl)cc3)CC2)C(=O)c2ccccc21
- IC50 [12]: 29.5 µM

SMILES: COc1cc(OC)cc(N2CCN(C3=CC(=O)c4ccccc4C3=O)CC2)c1
- IC50 [12]: 14.9 µM

SMILES: O=C1C=C(N2CCC(c3ccc(Cl)cc3)CC2)C(=O)c2ccccc21
- IC50 [12]: 7.3 µM
